Six molecules from ChEMBL document CHEMBL1151693, “Design, synthesis, and pharmacological evaluation of N-bicyclo-5-chloro-1H-indole-2-carboxamide derivatives as potent glycogen phosphorylase inhibitors” (Bioorg Med Chem, 2008) can be followed below.

Series [1] can be described thus: Oral bioavailability in Sprague-Dawley rat at 3 mg/kg. It counts as ADME, organism-based. To be noted: in vivo. Put shortly:
(§1)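 Pharmacokinetics were determined in male SD rats after intravenous or oral administration.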

Series [2] concerns Mus musculus. The series is described as follows: Hypoglycemic activity in db/db mouse assessed as reduction of plasma glucose at 3 mg/kg, po after 2 hrs relative to control. The class given is functional. Also noted: scale not given: the % may be the effect or the level left. Put shortly:
(§2)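 Diabetic db/db mice were dosed orally. Plasma glucose was measured 2 h post-dose in drug-treated and vehicle-treated control animals. Activity is the percent decrease in plasma glucose versus the vehicle controls. Significance versus control was tested by Dunnett's test or Student's t-test.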

Series [3] in a line: Volume of distribution in Sprague-Dawley rat at 1 mg/kg, iv. The class given is ADME, organism-based. Also noted: dose 1 mg/kg, route intravenous. To be noted: in vivo. Put shortly:
as §1

Series [4] in a line: AUC (0 to infinity) in Sprague-Dawley rat at 1 mg/kg, iv. The following applies: plasma. Also on record: time infinity, dose 1 mg/kg, route intravenous. It counts as ADME, organism-based. Put shortly: as §1
Series [5] in a line: AUC (0 to infinity) in Sprague-Dawley rat at 3 mg/kg, po. It counts as ADME, organism-based. Also noted: time infinity, dose 3 mg/kg, route oral. The following applies: plasma. Put shortly:
as §1

Series [6] in a line: Total clearance in Sprague-Dawley rat at 1 mg/kg, iv. Also on record: dose 1 mg/kg, route intravenous. The following applies: in vivo. It counts as ADME, organism-based. Put shortly: as §1
A short description of series [7]: Tmax in Sprague-Dawley rat at 3 mg/kg, po. It counts as ADME, organism-based. Also noted: dose 3 mg/kg, route oral. To be noted: in vivo. Put shortly: as §1
In another series the test system is Hepatocyte. Nature of the series: Inhibition of glucagon-induced glucose output in cultured rat primary hepatocytes. It counts as functional, cell-based.
Series [8] concerns the target T1, Glycogen phosphorylase, liver form (Homo sapiens, UniProt P06737).
T1 sequence (P06737 whole entry): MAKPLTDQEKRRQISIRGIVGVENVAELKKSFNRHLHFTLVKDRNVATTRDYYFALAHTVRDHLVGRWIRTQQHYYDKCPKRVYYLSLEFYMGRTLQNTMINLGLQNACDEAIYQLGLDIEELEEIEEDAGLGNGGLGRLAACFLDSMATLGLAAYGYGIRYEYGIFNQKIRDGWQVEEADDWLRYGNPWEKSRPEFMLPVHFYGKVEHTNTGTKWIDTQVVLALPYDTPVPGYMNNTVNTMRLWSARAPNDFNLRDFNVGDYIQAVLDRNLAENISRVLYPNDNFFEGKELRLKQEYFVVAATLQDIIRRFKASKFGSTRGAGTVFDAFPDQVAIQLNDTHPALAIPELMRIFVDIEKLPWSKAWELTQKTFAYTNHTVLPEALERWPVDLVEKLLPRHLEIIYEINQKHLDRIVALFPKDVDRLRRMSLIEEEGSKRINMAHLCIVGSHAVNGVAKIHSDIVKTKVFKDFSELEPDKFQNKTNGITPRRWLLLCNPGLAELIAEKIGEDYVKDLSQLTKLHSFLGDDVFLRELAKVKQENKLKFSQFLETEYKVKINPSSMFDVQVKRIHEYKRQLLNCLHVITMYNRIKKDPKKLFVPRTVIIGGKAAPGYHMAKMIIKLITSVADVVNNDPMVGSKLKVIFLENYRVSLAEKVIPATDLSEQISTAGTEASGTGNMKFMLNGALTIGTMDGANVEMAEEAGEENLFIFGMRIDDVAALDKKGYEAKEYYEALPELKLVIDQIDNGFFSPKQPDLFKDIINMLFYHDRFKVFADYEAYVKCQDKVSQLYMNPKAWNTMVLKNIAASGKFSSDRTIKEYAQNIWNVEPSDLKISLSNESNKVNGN
Nature of the series: Inhibition of active form of human liver glycogen phosphorylase.

Series [9] is described as follows: Cmax in Sprague-Dawley rat at 3 mg/kg, po. The class given is ADME, organism-based. Also on record: dose 3 mg/kg, route oral. To be noted: in vivo. Put shortly:
as §1

For series [10], the system named is Mus musculus. Nature of the series: Hypoglycemic activity in db/db mouse assessed as reduction of plasma glucose at 10 mg/kg, po after 2 hrs relative to control. Also on record: scale not given: the % may be the effect or the level left. The class given is functional. Put shortly: as §2
Series [11] in a line: Half life in Sprague-Dawley rat at 1 mg/kg, iv. The following applies: in vivo. Also noted: dose 1 mg/kg, route intravenous. It counts as ADME, organism-based. Put shortly: as §1
Series [12] concerns Mus musculus. The series is described as follows: Hypoglycemic activity in db/db mouse assessed as reduction of plasma glucose at 30 mg/kg, po after 2 hrs relative to control. It counts as functional. Also noted: scale not given: the % may be the effect or the level left. Put shortly: as §2

Some results are limits rather than exact numbers.

By bioavailability is commonly meant dose-corrected exposure relative to a reference, in per cent. The Vd is the apparent volume that relates the amount in the body to the concentration in plasma or blood. As a reminder, the AUC(0-inf) is the area under the concentration-time curve extrapolated to infinity. One may read the clearance as a measure of how efficiently the substance is removed, as volume per time. What is called Tmax is the time from dosing to the highest level. One may read the IC50 as the concentration that inhibits the measured activity by half. One may read the Cmax as the peak of the concentration-time curve. The term half-life denotes the time needed for the level to fall by half in the phase considered. Turning to `O=C(Nc1c(F)cc2c(c1F)CCC(F)(F)[C@@H]2O)c1cc2cc(Cl)ccc2[nH]1`, the bioavailability in series [1] came out at 100%. For the same molecule, the Activity in the series with Mus musculus [2] came out at 14%; in the series on Mus musculus [10] it was 26%. The Vd in series [3] came out at 18.1 L/kg. Moreover, the AUC(0-inf) is 930 ng·h/mL in series [4] and 2780 ng·h/mL in series [5]. This molecule gave a clearance in [6] of 17.9 mL/min/kg. In addition, the Tmax in [7] came to 0.5 h. Further, the IC50 in the series on Hepatocyte turned out to be 690 nM; in series [8], 20 nM. The molecule further came in with a Cmax in series [9] of 785 ng/mL. In addition, the half-life in series [11] was 12 h.

With `O=C(Nc1c(F)cc2c(c1F)CCC(F)(F)C2O)c1cc2cc(Cl)ccc2[nH]1` (configuration not stated), inhibition in [8] was half-maximal at 36 nM (IC50).

As to `O=C(N[C@@H](Cc1ccc(F)cc1)C(=O)N1CCC(O)CC1)c1cc2cc(Cl)ccc2[nH]1`, in the series on Mus musculus [12], the Activity was 24%.

The molecule `O=C(Nc1c(F)cc2c(c1F)CCC(F)(F)[C@H]2O)c1cc2cc(Cl)ccc2[nH]1` displayed an IC50 in series [8] of 160 nM.

Consider `CC1(C)CCc2cc(NC(=O)c3cc4cc(Cl)ccc4[nH]3)ccc2C1O` (configuration not stated), for which the IC50 in series [8] is over 10000 nM.

Molecule `O=C(Nc1ccc2c(c1F)CCC(F)(F)C2O)c1cc2cc(Cl)ccc2[nH]1` (configuration not stated) had an IC50 in [8] of 48 nM.
